Data: ChEMBL document CHEMBL5104202, “Structure-Uptake Relationship Studies of Oxazolidinones in Gram-Negative ESKAPE Pathogens” (J Med Chem, 2022)
Converted amounts (≈) assume the structure as drawn.

Tests used:
Escherichia coli [1] = assay: Antibacterial activity against Escherichia coli SQ110 DTC G2032A incubated for 24 hrs by twofold serial dilution method; assay type: functional
In short: (§1)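 E. coli SQDTC (TolC-deficient, single rRNA operon) carrying LZD-resistant 23S rRNA substitutions. Compounds come from 10 mM DMSO stocks and are twofold serially diluted in 96-well plates.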

Acinetobacter baumannii [2] = assay: Antibacterial activity against multidrug resistant Acinetobacter baumannii AYE assessed as inhibition of bacterial growth incubated for 24 hrs in MHI medium by twofold serial dilution method; assay type: functional
Pseudomonas aeruginosa [3] = assay: Antibacterial activity against efflux pump lacking Pseudomonas aeruginosa assessed as inhibition of bacterial growth; assay type: functional, organism-based
Escherichia coli [4] = assay: Antibacterial activity against efflux pump lacking/recombinant OM pore producing Escherichia coli incubated for 24 hrs by twofold serial dilution method; assay type: functional
In short: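 E. coli efflux-knockout/hyperporinated strain grown in M9 medium with 50 mM MOPS (pH 7.2) and 0.2% xylose. OM pore induced with 0.1% arabinose. Compounds come from 10 mM DMSO stocks and are twofold serially diluted in 96-well plates.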

Acinetobacter baumannii [5] = assay: Antibacterial activity against wild type Acinetobacter baumannii assessed as inhibition of bacterial growth; assay type: functional, organism-based
Acinetobacter baumannii [6] = assay: Antibacterial activity against recombinant OM pore producing Acinetobacter baumannii assessed as inhibition of bacterial growth; assay type: functional, organism-based
Escherichia coli [7] = assay: Antibacterial activity against Escherichia coli SQ110 DTC C2610A incubated for 24 hrs by twofold serial dilution method; assay type: functional; in short: as §1
Escherichia coli [8] = assay: Antibacterial activity against efflux pump lacking/recombinant OM pore producing Escherichia coli assessed as inhibition of bacterial growth; assay type: functional, organism-based
Escherichia coli [9] = assay: Antibacterial activity against recombinant OM pore producing Escherichia coli assessed as inhibition of bacterial growth; assay type: functional, organism-based
Pseudomonas aeruginosa [10] = assay: Antibacterial activity against recombinant OM pore producing Pseudomonas aeruginosa assessed as inhibition of bacterial growth; assay type: functional, organism-based
Pseudomonas aeruginosa [11] = assay: Antibacterial activity against multidrug resistant Pseudomonas aeruginosa BAA 2109 assessed as inhibition of bacterial growth incubated for 24 hrs in […] medium by twofold serial dilution method; assay type: functional
Pseudomonas aeruginosa [12] = assay: Antibacterial activity against efflux pump lacking/recombinant OM pore producing Pseudomonas aeruginosa incubated for 24 hrs by twofold serial dilution method; assay type: functional
In short: (§2)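 MICs by twofold serial dilution in 96-well plates from 10 mM DMSO stocks. Cultures grown in the indicated media; for E. coli, A. baumannii and P. aeruginosa, inducers were 0.1% arabinose, 1% arabinose and 0.1 mM IPTG respectively.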

Acinetobacter baumannii [13] = assay: Antibacterial activity against multidrug resistant Acinetobacter baumannii Ab5075 assessed as inhibition of bacterial growth incubated for 24 hrs in M9-MOPS medium by twofold serial dilution method; assay type: functional
Klebsiella aerogenes = assay: Antibacterial activity against multidrug resistant Klebsiella aerogenes ATCC13048 assessed as inhibition of bacterial growth incubated for 24 hrs in M9-MOPS medium by twofold serial dilution method; assay type: functional
Pseudomonas aeruginosa [14] = assay: Antibacterial activity against multidrug resistant Pseudomonas aeruginosa BAA 2108 assessed as inhibition of bacterial growth incubated for 24 hrs in M9-MOPS medium by twofold serial dilution method; assay type: functional
Acinetobacter baumannii [15] = assay: Antibacterial activity against efflux pump lacking/recombinant OM pore producing Acinetobacter baumannii assessed as inhibition of bacterial growth; assay type: functional, organism-based
Pseudomonas aeruginosa [16] = assay: Antibacterial activity against multidrug resistant Pseudomonas aeruginosa BAA 2109 assessed as inhibition of bacterial growth incubated for 24 hrs in MHI medium by twofold serial dilution method; assay type: functional
Klebsiella pneumoniae [17] = assay: Antibacterial activity against multidrug resistant Klebsiella pneumoniae ATCC13883 assessed as inhibition of bacterial growth incubated for 24 hrs in MHI medium by twofold serial dilution method; assay type: functional
Escherichia coli [18] = assay: Antibacterial activity against Escherichia coli SQ110 incubated for 24 hrs by twofold serial dilution method; assay type: functional; in short: as §2
Pseudomonas aeruginosa [19] = assay: Antibacterial activity against wild type Pseudomonas aeruginosa assessed as inhibition of bacterial growth; assay type: functional, organism-based
Klebsiella pneumoniae [20] = assay: Antibacterial activity against multidrug resistant Klebsiella pneumoniae ATCC43816 assessed as inhibition of bacterial growth incubated for 24 hrs in MHI medium by twofold serial dilution method; settings: ATCC43816, 24 h
Pseudomonas aeruginosa [21] = assay: Antibacterial activity against multidrug resistant Pseudomonas aeruginosa BAA 2108 assessed as inhibition of bacterial growth incubated for 24 hrs in MHI medium by twofold serial dilution method; assay type: functional
Klebsiella pneumoniae [22] = assay: Antibacterial activity against multidrug resistant Klebsiella pneumoniae ATCC43816 assessed as inhibition of bacterial growth incubated for 24 hrs in MHI medium by twofold serial dilution method; assay type: functional
Escherichia coli [23] = assay: Antibacterial activity against efflux pump lacking Escherichia coli assessed as inhibition of bacterial growth; assay type: functional, organism-based
Escherichia coli [24] = assay: Antibacterial activity against Escherichia coli SQ110 DTC incubated for 24 hrs by twofold serial dilution method; assay type: functional; in short: as §2
Staphylococcus aureus = assay: Antibacterial activity against Staphylococcus aureus ATCC 25923 incubated for 24 hrs by twofold serial dilution method; assay type: functional; in short: as §2
Acinetobacter baumannii [25] = assay: Antibacterial activity against efflux pump lacking Acinetobacter baumannii assessed as inhibition of bacterial growth; assay type: functional, organism-based
Acinetobacter baumannii [26] = assay: Antibacterial activity against efflux pump lacking/recombinant OM pore producing Acinetobacter baumannii incubated for 24 hrs by twofold serial dilution method; assay type: functional; in short: as §2
Acinetobacter baumannii [27] = assay: Antibacterial activity against multidrug resistant Acinetobacter baumannii AYE assessed as inhibition of bacterial growth incubated for 24 hrs in M9-MOPS medium by twofold serial dilution method; assay type: functional
Escherichia coli [28] = assay: Antibacterial activity against wild type Escherichia coli assessed as inhibition of bacterial growth; assay type: functional, organism-based
Pseudomonas aeruginosa [29] = assay: Antibacterial activity against efflux pump lacking/recombinant OM pore producing Pseudomonas aeruginosa assessed as inhibition of bacterial growth; assay type: functional, organism-based
Klebsiella pneumoniae [30] = assay: Antibacterial activity against multidrug resistant Klebsiella pneumoniae ATCC13883 assessed as inhibition of bacterial growth incubated for 24 hrs in M9-MOPS medium by twofold serial dilution method; assay type: functional
Acinetobacter baumannii [31] = assay: Antibacterial activity against multidrug resistant Acinetobacter baumannii Ab5075 assessed as inhibition of bacterial growth incubated for 24 hrs in MHI medium by twofold serial dilution method; assay type: functional
Klebsiella pneumoniae [32] = assay: Antibacterial activity against multidrug resistant Klebsiella pneumoniae ATCC43816 assessed as inhibition of bacterial growth incubated for 24 hrs in M9-MOPS medium by twofold serial dilution method; assay type: functional

| Compound | MIC (Acinetobacter baumannii [2]) | IC50 (Pseudomonas aeruginosa [3]) | IC50 (Acinetobacter baumannii [5]) | IC50 (Acinetobacter baumannii [6]) | IC50 (Escherichia coli [8]) | IC50 (Escherichia coli [9]) | IC50 (Pseudomonas aeruginosa [10]) | MIC (Pseudomonas aeruginosa [11]) | MIC (Acinetobacter baumannii [13]) | MIC (Klebsiella aerogenes) | MIC (Pseudomonas aeruginosa [14]) | IC50 (Acinetobacter baumannii [15]) | MIC (Pseudomonas aeruginosa [16]) | MIC (Klebsiella pneumoniae [17]) | IC50 (Pseudomonas aeruginosa [19]) | MIC (Klebsiella pneumoniae [20]) | MIC (Pseudomonas aeruginosa [21]) | MIC (Klebsiella pneumoniae [22]) | IC50 (Escherichia coli [23]) | IC50 (Acinetobacter baumannii [25]) | other results |
| --- | --- | --- | --- | --- | --- | --- | --- | --- | --- | --- | --- | --- | --- | --- | --- | --- | --- | --- | --- | --- | --- |
| C[n+]1ccc(-c2ccc(-c3ccc(N4C[C@H](CO)OC4=O)cc3F)cc2)cc1 | > 200 µM | > 100 µM | > 100 µM | 10 µM | 0.5 µM | 1.7 µM | > 100 µM | > 200 µM | 200 µM | 50 µM | > 200 µM | 10.8 µM | > 200 µM | > 200 µM | > 100 µM | > 200 µM | > 200 µM | > 200 µM | 0.5 µM | 64 µM | MIC (Escherichia coli [1]): 25 µM; MIC (Escherichia coli [4]): 12.5 µM; MIC (Escherichia coli [7]): 12.5 µM; MIC (Pseudomonas aeruginosa [12]): 12.5 µM; MIC (Escherichia coli [18]): > 100 µM; MIC (Escherichia coli [24]): 3.12 µM; MIC (Staphylococcus aureus): 12.5 µM; MIC (Acinetobacter baumannii [26]): 50 µM; MIC (Acinetobacter baumannii [27]): > 200 µM; IC50 (Escherichia coli [28]): 15.4 µM; IC50 (Pseudomonas aeruginosa [29]): > 100 µM; MIC (Klebsiella pneumoniae [30]): 100 µM; MIC (Acinetobacter baumannii [31]): > 200 µM; MIC (Klebsiella pneumoniae [32]): > 200 µM |
| O=C1O[C@@H](CO)CN1c1ccc(-c2cccnc2)c(F)c1 | > 200 µM | 4.7 µM | 19 µM | 19 µM | 3.2 µM | 14.5 µM | 75.3 µM | > 200 µM | 100 µM (≈ 28.8 µg/mL) | 200 µM (≈ 57.7 µg/mL) | > 200 µM | 4.3 µM | > 200 µM | > 200 µM | > 100 µM | > 200 µM | > 200 µM | > 200 µM | 2.8 µM | 4.3 µM | MIC (Escherichia coli [1]): 50 µM (≈ 14.4 µg/mL); MIC (Escherichia coli [4]): 25 µM; MIC (Escherichia coli [7]): 25 µM (≈ 7.21 µg/mL); MIC (Pseudomonas aeruginosa [12]): 6.25 µM; MIC (Escherichia coli [18]): > 100 µM; MIC (Escherichia coli [24]): 12.5 µM (≈ 3.6 µg/mL); MIC (Staphylococcus aureus): 1.56 µM (≈ 0.45 µg/mL); MIC (Acinetobacter baumannii [26]): 12.5 µM; MIC (Acinetobacter baumannii [27]): 100 µM (≈ 28.8 µg/mL); IC50 (Escherichia coli [28]): > 100 µM; IC50 (Pseudomonas aeruginosa [29]): 6 µM; MIC (Klebsiella pneumoniae [30]): 200 µM (≈ 57.7 µg/mL); MIC (Acinetobacter baumannii [31]): > 200 µM; MIC (Klebsiella pneumoniae [32]): > 200 µM |
| O=C1O[C@@H](CO)CN1c1ccc(-c2cccc(CO)c2)c(F)c1 | > 200 µM | 15.5 µM | 45.8 µM | 10.8 µM | 2 µM | 1.5 µM | > 100 µM | > 200 µM | 200 µM (≈ 63.5 µg/mL) | > 200 µM | > 200 µM | 7.6 µM | > 200 µM | > 200 µM | > 100 µM | > 200 µM | > 200 µM | > 200 µM | 1.5 µM | 5.4 µM | MIC (Acinetobacter baumannii [27]): 200 µM (≈ 63.5 µg/mL); IC50 (Escherichia coli [28]): 66.9 µM; IC50 (Pseudomonas aeruginosa [29]): 13 µM; MIC (Klebsiella pneumoniae [30]): 200 µM (≈ 63.5 µg/mL); MIC (Acinetobacter baumannii [31]): > 200 µM; MIC (Klebsiella pneumoniae [32]): > 200 µM |
